Published values collected from several papers.
Each line is one published result; the experiments were not run side by side.
Target: Ephrin type-A receptor 2 (EPHA2, Homo sapiens, UniProt P29317)

CC(C)(C)c1ccc(-c2nc(CBr)nn2-c2cccc(O)c2)cc1 — remaining binding (cell-free assay; competition with immobilised ligand; 10 µM): 89%
Cc1cnn2ncc(-c3ccnc(N(C)C)n3)c2c1 — remaining binding (binding; 1 µM): 95%
O=C(c1ccc(Nc2ncc(Cl)c(-c3cc4ccccc4s3)n2)cc1)N1CCC(N2CCCC2)CC1 — remaining binding (binding; competition with immobilised ligand; 1 µM): 60%
C[C@@H]1CCN(c2nccc(-c3cnn4ncccc34)n2)C1 — remaining binding (binding; 1 µM): 93%
Cc1nc(C2CCN(C(=O)c3ccc(OC(F)(F)F)cc3N)CC2)c2ncc(N3CCN(C)CC3)cc2n1 — remaining binding (cell-free assay; competition with immobilised ligand; 1 µM): 100%
O=C(Nc1c[nH]nc1C(=O)NC1CCNCC1)c1cc(F)cc(F)c1 — remaining binding (binding; competition with immobilised ligand; 1 µM): 100%
CCC(=N\O)/C(C)=C/c1ccc(F)cc1 — remaining binding (cell-free assay; competition with immobilised ligand; 1 µM): 84%
C[C@@H]1CN(c2ccc3ncc(-c4ccc5[nH]nc(C6CC6)c5c4)n3n2)C[C@H](C)O1 — remaining binding (binding; competition with immobilised ligand; 0.5 µM): 100%
C[C@H](c1ccnc(Nc2nc3ccc(-c4cc(N(C)C)ncn4)cc3[nH]2)c1)N1CCN(C(=O)CC(F)(F)F)CC1 — remaining binding (cell-free assay; competition with immobilised ligand; 0.1 µM): 100%
COc1cnc(Nc2cccc(S(N)(=O)=O)c2)nc1N1CCN(c2ccccc2)C(=O)C1 — remaining binding (binding; competition with immobilised ligand; 1 µM): 99%
CN(C)C(=O)Cn1cc(-c2nc([C@@](C)(c3ccc(-c4cnc(N)nc4)cc3)C3CC3)no2)cn1 — remaining binding (cell-free assay; competition with immobilised ligand; 1 µM): 100%
O=C(NCCCN1CCOCC1)c1ccc(Nc2ncc(Cl)c(-c3ccc(Cl)s3)n2)cc1 — remaining binding (binding; competition with immobilised ligand; 1 µM): 100%
COc1ccnn2ncc(-c3ccnc(N(C)C)n3)c12 — remaining binding (binding; 1 µM): 100%
CS(=O)(=O)c1cc(C2(NC(=O)c3cncc4c3cnn4-c3ccc(F)cc3)CC2)ccn1 — remaining binding (cell-free assay; competition with immobilised ligand; 1 µM): 100%
C[C@@H](c1ccc(-n2cnc3c(N)ncnc32)cc1)N1CCc2nn(C)c(Cc3ccccc3)c2C1=O — remaining binding (binding; competition with immobilised ligand; 0.1 µM): 100%
CN(C)c1nccc(-c2cnc3ncccn23)n1 — remaining binding (binding; 1 µM): 100%
Cc1noc([C@H]2C[C@@H](c3ccc(C(F)(F)F)cc3)CN(C(=O)N3CCS(=O)(=O)C3)C2)n1 — remaining binding (cell-free assay; competition with immobilised ligand; 1 µM): 100%
CNC(=O)[C@@H]1CC[C@@H](n2c(-c3ccc4cnccc4c3)nc3ccc(C(=O)NCc4cccc(C(N)=O)c4)cc32)C1 — remaining binding (binding; competition with immobilised ligand; 1 µM): 98%
O=C(NCc1ncc(C(F)(F)F)cc1Cl)c1ccc2c(c1)C1(CCS(=O)(=O)CC1)[C@@H](C1CC1)N2S(=O)(=O)c1ccc(F)cc1 — remaining binding (cell-free assay; competition with immobilised ligand; 1 µM): 84%
CN(C)c1ncc(F)c(-c2cnn3ncccc23)n1 — remaining binding (binding; 1 µM): 80%
O=C(c1ccc(Nc2nccc(-c3cc4ccccc4s3)n2)cc1)N1CCC(N2CCCC2)CC1 — remaining binding (binding; competition with immobilised ligand; 1 µM): 65%
N[C@H]1CCN(c2nccc(-c3cnn4ncccc34)n2)C1 — remaining binding (binding; 1 µM): 87%
C[C@@H]1CN(c2cc(-c3n[nH]c4ccc(OC5(C)CC5)cc34)ncn2)C[C@H](C)O1 — remaining binding (cell-free assay; competition with immobilised ligand; 0.1 µM): 72%
c1cncc(-c2cccc(Nc3nccc(NC4CCCCC4)n3)c2)c1 — remaining binding (binding; competition with immobilised ligand; 10 µM): 83%
CC1CCCN1c1nccc(-c2cnn3ncccc23)n1 (stereo not shown) — remaining binding (binding; 1 µM): 99%
